Converted amounts (≈) assume the structure as drawn. The source made the active and inactive calls. The calls are words filed in the database; no cut-off is given here.
What was measured:
[1] = tested on: Human immunodeficiency virus 1; test: Antiviral activity against HIV1 3B infected in human MT4 cells assessed as time-of-addition prolongation at 2 ug/ml after 31 hrs post infection by ELISA; type: functional
Method in brief: (§1)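 Time-of-addition: MT-4 cells infected with HIV-1 IIIB at moi 0.5 for a 1 h adsorption, then plated at 45000 cells/well at 37 °C. Compound added at 0, 1, 2, 3, 4, 5, 6, 7, 8, 24 or 25 h post-infection. Supernatant p24 antigen measured by ELISA at 31 h post-infection.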

[2] = tested on: Human immunodeficiency virus 1; test: Antiviral activity against HIV1 3B infected in human A72 Jurkat cells assessed as inhibition of GFP expression after 48 hrs by flow cytometry; type: functional, organism-based; conditions: Human immunodeficiency virus 1, 3B
Method in brief: (§2)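 Acutely infected A72 Jurkat cells. EC50 (μg/mL) is the concentration giving 50% inhibition of GFP expression relative to drug-free infection. CC50 is 50% reduction in cell viability. SI = CC50/EC50. Mean ± SD of ≥2 experiments.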

[3] = tested on: Human immunodeficiency virus 2; test: Antiviral activity against HIV2 ROD infected in human A72 Jurkat cells assessed as inhibition of GFP expression after 48 hrs by flow cytometry; type: functional, organism-based; conditions: Human immunodeficiency virus 2, ISOLATE ROD; method in brief: as §2
[4] = tested on: Human immunodeficiency virus 1; test: Antiviral activity against HIV1 NL4-3 infected in human A72 Jurkat cells assessed as inhibition of GFP expression after 48 hrs by flow cytometry; type: functional, organism-based; conditions: Human immunodeficiency virus 1, NL4-3, Jurkat; method in brief: as §2
[5] = tested on: Human immunodeficiency virus; test: Antiviral activity against AZT-resistant HIV infected in human A72 Jurkat cells assessed as inhibition of GFP expression after 48 hrs by flow cytometry; type: functional, organism-based; conditions: Human immunodeficiency virus 1, Jurkat; method in brief: as §2
[6] = tested on: Human immunodeficiency virus; test: Antiviral activity against HIV S056 infected in human A72 Jurkat cells assessed as inhibition of GFP expression after 48 hrs by flow cytometry; type: functional, organism-based; conditions: Human immunodeficiency virus 1, S056, Jurkat; method in brief: as §2
[7] = tested on: Human immunodeficiency virus; test: Antiviral activity against HIV S067 infected in human A72 Jurkat cells assessed as inhibition of GFP expression after 48 hrs by flow cytometry; type: functional, organism-based; conditions: Human immunodeficiency virus 1, S067, Jurkat; method in brief: as §2
[8] = tested on: Human immunodeficiency virus; test: Antiviral activity against HIV S07 infected in human A72 Jurkat cells assessed as inhibition of GFP expression after 48 hrs by flow cytometry; type: functional, organism-based; conditions: Human immunodeficiency virus 1, S07, Jurkat; method in brief: as §2
[9] = Cytotoxicity against human Jurkat A72 cells by MTT assay; type: cell-based; method in brief: as §2
[10] = Selectivity index, ratio of CC50 for human Jurkat A72 cells to EC50 for HIV1 3B; type: toxicity, cell-based; method in brief: as §2
[11] = tested on: Human immunodeficiency virus 1; test: Antiviral activity against HIV1 3B infected in human MT4 cells after 5 days by MTT assay; type: functional, organism-based; conditions: Human immunodeficiency virus 1, 3B, MT4, 120 h
Method in brief: (§3)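 MT-4 cells in RPMI 1640 with 10% heat-inactivated FCS, 2 mM L-glutamine, 0.1% bicarbonate and gentamicin, seeded at 6 × 10⁵ cells/mL final with virus or mock infection. Viability read by MTT after 5 days at 540 and 690 nm, using the median OD of three wells. CC50 is 50% loss of mock-infected OD540. EC50 is 50% inhibition of virus-induced CPE. SI = CC50/EC50. Mean ± SD of ≥2 experiments.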

[12] = tested on: Human immunodeficiency virus 2; test: Antiviral activity against HIV2 ROD infected in human MT4 cells after 5 days by MTT assay; type: functional, organism-based; conditions: Human immunodeficiency virus 2, ISOLATE ROD, MT4, 120 h; method in brief: as §3
[13] = tested on: Simian immunodeficiency virus; test: Antiviral activity against SIV MAC251 infected in human MT4 cells after 5 days by MTT assay; type: functional, organism-based; conditions: MAC251, MT4, 120 h; method in brief: as §3
[14] = Cytotoxicity against human MT4 cells after 5 days by MTT assay; type: cell-based; method in brief: as §3
[15] = Selectivity index, ratio of CC50 for human MT4 cells to EC50 for HIV1 3B; type: toxicity, cell-based; conditions: read-out: Ratio CC50/EC50; method in brief: as §3
[16] = tested on: Human immunodeficiency virus 1; test: Antiviral activity against HIV1 3B infected in human PBMC assessed as inhibition of viral p24 antigen production by ELISA; type: functional, organism-based; conditions: Human immunodeficiency virus 1, 3B
Method in brief: (§4)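 PBMCs infected with HIV-1 IIIB and cultured with a range of compound concentrations. EC50 is 50% inhibition of supernatant p24 core antigen (ELISA) relative to drug-free culture. CC50 is 50% reduction in cell viability. SI = CC50/EC50. Mean ± SD of ≥2 experiments.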

[17] = Cytotoxicity against human PBMC after 5 days by MTT assay; type: cell-based; method in brief: as §4
[18] = Selectivity index, ratio of CC50 for human PBMC to EC50 for HIV1 3B; method in brief: as §4
[19] = tested on: Human immunodeficiency virus 1; test: Antiviral activity against HIV1 3B infected in human MT4 cells assessed as time-of-addition prolongation at 100 ug/ml after 31 hrs post infection by ELISA; type: functional; method in brief: as §1
[20] = tested on: Human immunodeficiency virus 1; test: Antiviral activity against HIV1 NL4-3 pseudotyped with VSV-G envelope infected in human C8166 cells assessed as inhibition of GFP expression after 48 hrs by flow cytometry; type: functional, organism-based
Method in brief: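 VSV-G-pseudotyped (env-deficient) GFP-encoding NL4.3 taken from transfection supernatant at 60 h and clarified at 450g for 10 min. Used to infect 3 × 10⁴ C8166 cells (RPMI 1640, 10% FCS) with graded compound concentrations. GFP expression read by flow cytometry 48 h post-infection, with the no-compound infection control set as 100%.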

Human alphaherpesvirus 1 [21] = test: Antiviral activity against HSV1 KOS infected in human E6SM cell assessed as inhibition of virus-induced cytopathicity; type: functional, organism-based; conditions: Human alphaherpesvirus 1, KOS
Human alphaherpesvirus 2 = test: Antiviral activity against HSV2 G infected in human E6SM cell assessed as inhibition of virus-induced cytopathicity; type: functional, organism-based; conditions: Human alphaherpesvirus 2, strain G
Vaccinia virus = test: Antiviral activity against Vaccina virus infected in human E6SM cell assessed as inhibition of virus-induced cytopathicity; type: functional, organism-based; conditions: Orthopoxvirus vaccinia
[22] = tested on: Vesicular stomatitis virus; test: Antiviral activity against VSV infected in human E6SM cell assessed as inhibition of virus-induced cytopathicity; type: functional, organism-based
Human alphaherpesvirus 1 [23] = test: Antiviral activity against TK-deficient acyclovir-resistant HSV1 KOS infected in human E6SM cell assessed as inhibition of virus-induced cytopathicity; type: functional, organism-based; conditions: Human alphaherpesvirus 1, KOS
[24] = tested on: Vesicular stomatitis virus; test: Antiviral activity against VSV infected in human HeLa cell assessed as inhibition of virus-induced cytopathicity; type: functional, organism-based
[25] = tested on: Respiratory syncytial virus; test: Antiviral activity against RSV infected in human HeLa cell assessed as inhibition of virus-induced cytopathicity; type: functional, organism-based
[26] = Cytotoxicity against human E6SM cells by MTT assay; type: cell-based
[27] = Cytotoxicity against human HeLa cells by MTT assay; type: cell-based
Human respirovirus 3 = test: Antiviral activity against Parainfluenza virus 3 infected in african green monkey Vero cells assessed as inhibition of virus-induced cytopathicity; type: functional, organism-based; conditions: Human respirovirus 3, Vero
Reovirus sp. = test: Antiviral activity against Reovirus infected in african green monkey Vero cells assessed as inhibition of virus-induced cytopathicity; type: functional, organism-based
Sindbis virus = test: Antiviral activity against Sindbis virus infected in african green monkey Vero cells assessed as inhibition of virus-induced cytopathicity; type: functional, organism-based
Punta Toro virus = test: Antiviral activity against Punta Toro virus infected in african green monkey Vero cells assessed as inhibition of virus-induced cytopathicity; type: functional, organism-based
[28] = Cytotoxicity against african green monkey Vero cells by MTT assay; type: cell-based; conditions: chlorocebus sabaeus
[29] = tested on: Human immunodeficiency virus; test: Antiviral activity against HIV SO6141 infected in human MT4 cells after 5 days by MTT assay; type: functional, organism-based; conditions: Human immunodeficiency virus 1, SO6141, MT4, 120 h; method in brief: as §3
[30] = tested on: Human immunodeficiency virus 1; test: Antiviral activity against HIV1 3B infected in human MT4 cells assessed as time-of-addition prolongation at 0.5 ug/ml after 31 hrs post infection by ELISA; type: functional; method in brief: as §1

Structure (SMILES)	EC50 [2]	EC50 [3]	EC50 [4]	EC50 [5]	EC50 [6]	EC50 [7]	EC50 [8]	CC50 [9]	EC50 [11]	EC50 [12]	EC50 [13]	CC50 at 120 h [14]	selectivity ratio [15]	EC50 [16]	CC50 at 120 h [17]	Ratio CC50/EC50 [18]	inhibition [20]	EC50 (Human alphaherpesvirus 1 [21])	EC50 (Human alphaherpesvirus 2)	EC50 (Vaccinia virus)	other results
Cc1ccnc2c1NC(=O)c1cccnc1N2C1CC1 [NEVIRAPINE]	0.008 µg/mL (≈ 0.03 µM)	> 2 µg/mL	0.008 µg/mL (≈ 0.03 µM)	0.005 µg/mL (≈ 0.0188 µM)	< 0.2 µg/mL	0.016 µg/mL (≈ 0.0601 µM)	0.012 µg/mL (≈ 0.0451 µM)	> 2 µg/mL	–	–	–	–	–	–	–	–	–	–	–	–	Time [1]: 10 h; selectivity ratio [10]: > 250
CC[n+]1ccc(-c2cc[n+](Cc3cc(Cc4ccc(-c5cc[n+](Cc6cc(C[n+]7ccc(-c8cc[n+](Cc9cc(C[n+]%10ccc(-c%11cc[n+](CC)cc%11)cc%10)cc(C[n+]%10ccc(-c%11cc[n+](CC)cc%11)cc%10)c9)cc8)cc7)cc(C[n+]7ccc(-c8cc[n+](Cc9cc(C[n+]%10ccc(-c%11cc[n+](CC)cc%11)cc%10)cc(C[n+]%10ccc(-c%11cc[n+](CC)cc%11)cc%10)c9)cc8)cc7)c6)cc5)cc4)cc(C[n+]4ccc(-c5cc[n+](CC)cc5)cc4)c3)cc2)cc1.F[P-](F)(F)(F)(F)F.F[P-](F)(F)(F)(F)F.F[P-](F)(F)(F)(F)F.F[P-](F)(F)(F)(F)F.F[P-](F)(F)(F)(F)F.F[P-](F)(F)(F)(F)F.F[P-](F)(F)(F)(F)F.F[P-](F)(F)(F)(F)F.F[P-](F)(F)(F)(F)F.F[P-](F)(F)(F)(F)F.F[P-](F)(F)(F)(F)F.F[P-](F)(F)(F)(F)F.F[P-](F)(F)(F)(F)F.F[P-](F)(F)(F)(F)F.F[P-](F)(F)(F)(F)F.F[P-](F)(F)(F)(F)F.F[P-](F)(F)(F)(F)F	0.685 µg/mL	21.5 µg/mL	< 0.2 µg/mL	5.9 µg/mL	< 2 µg/mL	< 0.2 µg/mL	< 0.2 µg/mL	102 µg/mL	0.26 µM	> 19.7 µM	0.46 µM	19.7 µM	75.8	1.62 µg/mL	4.04 µg/mL	2.5	Dose-dependent effect	2 µg/mL	10 µg/mL	> 50 µg/mL	Time [19]: 1 h; selectivity ratio ([10]; read-out: Ratio CC50/EC50): 149; EC50 [22]: > 50 µg/mL; EC50 (Human alphaherpesvirus 1 [23]): 10 µg/mL; EC50 [24]: > 50 µg/mL; EC50 [25]: 50 µg/mL; MCC [26]: > 50 µg/mL; MCC [27]: > 50 µg/mL; EC50 (Human respirovirus 3): > 50 µg/mL; EC50 (Reovirus sp.): > 50 µg/mL; EC50 (Sindbis virus): > 50 µg/mL; EC50 (Punta Toro virus): > 50 µg/mL; MCC [28]: > 50 µg/mL; EC50 [29]: ≥ 1.55 µM
c1cc(CN2CCCNCCNCCCNCC2)ccc1CN1CCCNCCNCCCNCC1	–	–	–	–	–	–	–	–	–	–	–	–	–	–	–	–	inactive	–	–	–	–
Cc1cn([C@H]2C[C@H](N=[N+]=[N-])[C@@H](CO)O2)c(=O)[nH]c1=O [ZIDOVUDINE]	–	–	–	–	–	–	–	–	–	–	–	–	–	–	–	–	–	–	–	–	Time [30]: 5 h
CC[n+]1ccc(-c2cc[n+](Cc3cc(C[n+]4ccc(-c5cc[n+](CC)cc5)cc4)cc(-[n+]4ccc(-c5cc[n+](-c6cc(C[n+]7ccc(-c8cc[n+](CC)cc8)cc7)cc(C[n+]7ccc(-c8cc[n+](CC)cc8)cc7)c6)cc5)cc4)c3)cc2)cc1.F[P-](F)(F)(F)(F)F.F[P-](F)(F)(F)(F)F.F[P-](F)(F)(F)(F)F.F[P-](F)(F)(F)(F)F.F[P-](F)(F)(F)(F)F.F[P-](F)(F)(F)(F)F.F[P-](F)(F)(F)(F)F.F[P-](F)(F)(F)(F)F.F[P-](F)(F)(F)(F)F.F[P-](F)(F)(F)(F)F	–	–	–	–	–	–	–	–	1.01 µM	> 49 µM	> 49 µM	> 49 µM	48.5	0.79 µg/mL	26.8 µg/mL	34	–	6 µg/mL	50 µg/mL	> 50 µg/mL	EC50 [22]: > 50 µg/mL; EC50 (Human alphaherpesvirus 1 [23]): 30 µg/mL; EC50 [24]: > 50 µg/mL; EC50 [25]: 50 µg/mL; MCC [26]: > 50 µg/mL; MCC [27]: > 50 µg/mL; EC50 (Human respirovirus 3): > 50 µg/mL; EC50 (Reovirus sp.): > 50 µg/mL; EC50 (Sindbis virus): > 50 µg/mL; EC50 (Punta Toro virus): > 50 µg/mL; MCC [28]: > 50 µg/mL; EC50 [29]: > 49 µM
